Test results: ChEMBL document CHEMBL1129982, “Structure-activity relationships in a series of orally active gamma-hydroxy butenolide endothelin antagonists” (J Med Chem, 1997)

Legend:
Endothelin-1 receptor = target: T1, Endothelin-1 receptor (Homo sapiens, UniProt P25101); assay: Binding affinity against human cloned endothelin A receptor expressed in LTK-cells; assay type: cell-based
T1 sequence (P25101 whole entry): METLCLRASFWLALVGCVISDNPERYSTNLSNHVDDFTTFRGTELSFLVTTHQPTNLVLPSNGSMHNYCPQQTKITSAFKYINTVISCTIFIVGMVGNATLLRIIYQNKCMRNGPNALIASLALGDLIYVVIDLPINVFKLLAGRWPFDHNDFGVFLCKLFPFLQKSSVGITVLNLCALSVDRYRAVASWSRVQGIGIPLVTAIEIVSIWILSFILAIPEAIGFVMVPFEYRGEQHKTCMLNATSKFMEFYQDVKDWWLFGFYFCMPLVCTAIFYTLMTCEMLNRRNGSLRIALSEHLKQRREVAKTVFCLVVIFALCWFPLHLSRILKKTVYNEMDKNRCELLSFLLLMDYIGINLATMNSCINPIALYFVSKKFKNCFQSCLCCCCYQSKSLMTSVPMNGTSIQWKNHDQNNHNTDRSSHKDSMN
How it was run: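 Radioligand binding to cloned human ETA (Ltk⁻ cells) and ETB (CHO-K1 cells) receptors. Selectivity expressed as ETB IC50/ETA IC50.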

[1] = target: T2, Endothelin receptor type B (Homo sapiens, UniProt P24530); assay: Binding affinity against human cloned Endothelin B receptor expressed in CHO-K1 cells; assay type: cell-based
T2 sequence (P24530 whole entry): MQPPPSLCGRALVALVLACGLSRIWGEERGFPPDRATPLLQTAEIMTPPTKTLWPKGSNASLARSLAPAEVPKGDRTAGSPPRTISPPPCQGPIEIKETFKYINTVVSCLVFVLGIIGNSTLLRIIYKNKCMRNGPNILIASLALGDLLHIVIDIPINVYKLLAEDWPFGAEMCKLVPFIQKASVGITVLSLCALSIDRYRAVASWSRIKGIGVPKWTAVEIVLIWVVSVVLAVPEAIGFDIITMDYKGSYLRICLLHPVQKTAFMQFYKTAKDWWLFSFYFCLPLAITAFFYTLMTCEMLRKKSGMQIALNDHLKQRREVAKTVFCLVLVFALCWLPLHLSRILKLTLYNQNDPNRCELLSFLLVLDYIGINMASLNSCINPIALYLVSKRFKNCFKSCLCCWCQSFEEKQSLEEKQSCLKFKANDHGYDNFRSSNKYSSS
How it was run: (§1)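 Radioligand binding to cloned human ETA (Ltk⁻ cells) and ETB (CHO-K1 cells) receptors. […] Selectivity expressed as ETB IC50/ETA IC50.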

[2] = target: Endothelin receptor, ET-A/ET-B (Homo sapiens) (UniProt P24530+P25101); assay: Selectivity of compound on ET B with respect to ET A receptor; assay type: protein assay; how it was run: as §1
[3] = target: T2, Endothelin receptor type B; assay: Inhibition of Endothelin B receptor mediated (ET-3) release of arachidonic acid from human cloned receptors expressed in CHO-K1 cells; assay type: cell-based
How it was run: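 Arachidonic acid release assay. ETA: rabbit renal artery vascular smooth muscle cells stimulated with ET-1. ETB: recombinant human receptors in CHO-K1 cells stimulated with ET-3.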

SMILES	IC50 (Endothelin-1 receptor) [nM]	IC50 [1] [nM]	Selectivity [2]	IC50 [3] [nM]
CCc1ccc(C2(O)OC(=O)C(c3ccc4c(c3)OCO4)=C2Cc2ccccc2)cc1 (stereo unspecified)	630	> 2500		
COc1ccc(C2OC(=O)C(c3ccc4c(c3)OCO4)=C2Cc2cc(OC)c(OC)c(OC)c2)cc1 (stereo unspecified)		> 25000		
COc1cccc(C2(O)OC(=O)C(c3ccc4c(c3)OCO4)=C2Cc2ccccc2)c1 (stereo unspecified)	500	18000		
COC(=O)c1ccc(C2(O)OC(=O)C(c3ccc4c(c3)OCO4)=C2Cc2ccccc2)cc1 (stereo unspecified)	400	> 2500		
COc1ccc(C2(O)OC(=O)C(c3ccc4c(c3)OCO4)=C2Cc2ccc(-c3ccccc3)cc2)cc1 (stereo unspecified)	200			
COc1ccc(C2(O)OC(=O)C(c3ccc4c(c3)OCO4)=C2Cc2ccc([N+](=O)[O-])cc2)cc1 (stereo unspecified)	800	17000		
COc1ccc(C2(O)OC(=O)C(c3ccc4c(c3)OCO4)=C2Cc2ccc(C)cc2)cc1 (stereo unspecified)		> 2500		
COc1ccc(C2(O)OC(=O)C(c3ccc4c(c3)OCO4)=C2Cc2ccc(OC)c(C)c2)cc1 (stereo unspecified)		1140		
COc1ccccc1C1(O)OC(=O)C(c2ccc3c(c2)OCO3)=C1Cc1ccccc1 (stereo unspecified)	480	> 2500		
COc1ccc(C2(OC)OC(=O)C(c3ccc4c(c3)OCO4)=C2Cc2ccccc2)cc1 (stereo unspecified)	300	> 25000		
COc1ccc(C(=O)/C(Cc2cc(OC)c(OC)c(OC)c2)=C(\C(=O)O)c2cc(OC)c3c(c2)OCO3)cc1C				68
COc1ccc(C2(O)OC(=O)C(c3ccc(OC)c(OC)c3)=C2Cc2ccccc2)cc1 (stereo unspecified)	70			
CC(C)Oc1ccc(C2(O)OC(=O)C(c3ccc4c(c3)OCO4)=C2Cc2ccccc2)cc1 (stereo unspecified)	1150	11000		
COc1ccc(CC2=C(c3ccc(OC)cc3)C(=O)OC2(O)c2ccc(OC)cc2)cc1 (stereo unspecified)		9000		
COc1ccc(C2(O)OC(=O)C(c3ccc4c(c3)OCO4)=C2Cc2ccc(Cl)c(Cl)c2)cc1 (stereo unspecified)	150	> 2500		
COc1ccc(C2(O)OC(=O)C(c3ccc4c(c3)OCO4)=C2Cc2cccc(C(=O)O)c2)cc1 (stereo unspecified)	50	> 2500		

SMILES	IC50 (Endothelin-1 receptor) [nM]	IC50 [1] [nM]	Selectivity [2]	IC50 [3] [nM]
O=C1OC(O)(c2ccc(OCc3ccccc3)cc2)C(Cc2ccccc2)=C1c1ccc2c(c1)OCO2 (stereo unspecified)	950			
COc1ccc(C2(O)OC(=O)C(c3ccc(OC)cc3OC)=C2Cc2ccccc2)cc1 (stereo unspecified)	300			
CSc1ccc(C2(O)OC(=O)C(c3ccc4c(c3)OCO4)=C2Cc2ccccc2)cc1 (stereo unspecified)	170	> 2500		
COc1ccc(C2(O)OC(=O)C(c3ccc4c(c3)OCO4)=C2Cc2cccc([N+](=O)[O-])c2)cc1 (stereo unspecified)	70	> 25000		
O=C1OC(O)(c2ccc(C(=O)O)cc2)C(Cc2ccccc2)=C1c1ccc2c(c1)OCO2 (stereo unspecified)	> 25000	> 2500		
COc1ccc(C2(O)OC(=O)C(c3cc(OC)cc(OC)c3)=C2Cc2ccccc2)cc1 (stereo unspecified)	46	5200		
COc1ccc(C2OC(=O)C(c3ccc4c(c3)OCO4)=C2Cc2ccccc2)cc1 (stereo unspecified)	700	> 2500		
COc1ccc(C(=O)/C(Cc2ccc(NC(C)=O)cc2)=C(\C(=O)O)c2ccc3c(c2)OCO3)cc1				8200
COc1ccc(CC2=C(c3ccc(C)cc3)C(=O)OC2(O)c2ccc(OC)cc2)cc1 (stereo unspecified)		> 2500		
COc1ccc(C2(O)OC(=O)C(c3ccc4c(c3)OCO4)=C2Cc2cccc3c2CCc2ccccc2C3=O)cc1 (stereo unspecified)	16000	10000		
COc1ccc(C2(O)OC(=O)C(c3cccc(OC)c3)=C2Cc2ccccc2)cc1 (stereo unspecified)	90	12000		
COc1ccc(C2(O)OC(=O)C(c3cc(OC)c4c(c3)OCO4)=C2Cc2cc(OC)c(OC)c(OC)c2)cc1C (stereo unspecified)		180		
COc1ccc(C2(O)OC(=O)C(c3cc(OC)ccc3OC)=C2Cc2ccccc2)cc1 (stereo unspecified)	240	> 2500		
COc1ccc(C2(OC)OC(=O)C(c3ccc4c(c3)OCO4)=C2Cc2cc(OC)c(OC)c(OC)c2)cc1 (stereo unspecified)	600	> 2500		
CCC1=C(c2ccc3c(c2)OCO3)C(=O)OC1(O)c1ccc(OC)cc1 (stereo unspecified)	320			
COc1ccc(C2(O)OC(=O)C(c3cc(OC)c(OC)c(OC)c3)=C2Cc2ccccc2)cc1 (stereo unspecified)	1300	1600		

Continued, values first:

IC50 (Endothelin-1 receptor) [nM]	IC50 [1] [nM]	Selectivity [2]	IC50 [3] [nM]	SMILES
3.9	> 2500			COc1ccc(C2(O)OC(=O)C(c3ccc4c(c3)OCO4)=C2Cc2ccc(SC)cc2)cc1 (stereo unspecified)
6.7	640			COc1ccc(C2(O)OC(=O)C(c3cc(OC)c4c(c3)OCO4)=C2Cc2ccccc2)cc1 (stereo unspecified)
8	> 250			COc1ccc(C2(O)OC(=O)C(c3ccc4c(c3)OCO4)=C2Cc2ccc(O)cc2)cc1 (stereo unspecified)
11				COc1ccc(C2(O)OC(=O)C(c3ccc4c(c3)OCO4)=C2Cc2cccc(OC)c2OC)cc1 (stereo unspecified)
10	630			COc1ccc(C2(O)OC(=O)C(c3ccc4c(c3)OCO4)=C2CC2CCCC2)cc1 (stereo unspecified)
11				COC(=O)c1ccc(CC2=C(c3ccc4c(c3)OCO4)C(=O)OC2(O)c2ccc(OC)cc2)cc1 (stereo unspecified)
14	> 2500			COc1ccc(C2(O)OC(=O)C(c3ccc4c(c3)OCO4)=C2Cc2ccc3ccccc3c2)cc1 (stereo unspecified)
40	> 2500			COc1ccc(C2(O)OC(=O)C(c3ccc4c(c3)OCO4)=C2Cc2cccnc2)cc1 (stereo unspecified)
4	3000			COc1ccc(C2(O)OC(=O)C(c3ccc4c(c3)OCO4)=C2Cc2ccc(S(C)(=O)=O)cc2)cc1 (stereo unspecified)
0.5	240	480		COc1ccc(C2(O)OC(=O)C(c3ccc4c(c3)OCO4)=C2Cc2cc(OC)c(OC)c(OC)c2)cc1C (stereo unspecified)
19				O=C1OC(O)(c2ccc3c(c2)OCO3)C(Cc2ccccc2)=C1c1ccc2c(c1)OCO2 (stereo unspecified)
10	3200			COc1ccc(C2(O)OC(=O)C(c3ccc4c(c3)OCO4)=C2Cc2nccc3ccccc23)cc1 (stereo unspecified)
7.5	1600			COc1ccc(C2(O)OC(=O)C(c3ccc4c(c3)OCO4)=C2Cc2ccc3c(c2)OCCO3)cc1 (stereo unspecified)
14	16000			COc1ccc(C2(O)OC(=O)C(c3ccc4c(c3)OCO4)=C2Cc2cc(OC)c3c(c2)OCO3)cc1 (stereo unspecified)
16				COc1ccc(C2(O)OC(=O)C(c3ccc4c(c3)OCO4)=C2Cc2ccc3c(c2)OCO3)cc1 (stereo unspecified)
43	> 2500			COc1ccc(C2(O)OC(=O)C(c3ccc4c(c3)OCO4)=C2Cc2cccc(C(F)(F)F)c2)cc1 (stereo unspecified)
8.2	1410			COc1ccc(C2(O)OC(=O)C(c3cc(OC)c4c(c3)OCO4)=C2Cc2ccccc2)cc1C (stereo unspecified)

IC50 (Endothelin-1 receptor) [nM]	IC50 [1] [nM]	Selectivity [2]	IC50 [3] [nM]	SMILES
25	4500			COc1cc(C2(O)OC(=O)C(c3ccc4c(c3)OCO4)=C2Cc2ccccc2)cc(OC)c1OC (stereo unspecified)
1.8				COc1ccc(C2(O)OC(=O)C(c3ccc4c(c3)OCO4)=C2Cc2cc(OC)c(OC)cc2OC)cc1 (stereo unspecified)
3	260			COc1ccc(C2(O)OC(=O)C(c3ccc4c(c3)OCO4)=C2Cc2cccc(OC)c2)cc1 (stereo unspecified)
1.7				COc1ccc(C2(O)OC(=O)C(c3ccc4c(c3)OCO4)=C2Cc2cc(OC)cc(OC)c2)cc1 (stereo unspecified)
28	1800			COc1ccc(C2(O)OC(=O)C(c3ccc4c(c3)OCO4)=C2Cc2ccc(N(C)C)cc2)cc1 (stereo unspecified)
35				COc1ccc(C2(O)OC(=O)C(c3ccc4c(c3)OCO4)=C2CC2CCCCCC2)cc1 (stereo unspecified)
1.2				COc1ccc(C2(O)OC(=O)C(c3ccc4c(c3)OCO4)=C2Cc2ccc(NC(C)=O)cc2)cc1 (stereo unspecified)
18	> 2500			COc1ccc(C2(O)OC(=O)C(c3ccc4c(c3)OCO4)=C2Cc2cccc3ccccc23)cc1 (stereo unspecified)
2.1				COc1ccc(C2(O)OC(=O)C(c3ccc4c(c3)OCO4)=C2Cc2cc(OC)ccc2OC)cc1 (stereo unspecified)
13	225			COc1ccc(C2(O)OC(=O)C(c3ccc4c(c3)OCO4)=C2CC2CCCCC2)cc1 (stereo unspecified)
8.5				COC(=O)c1cccc(CC2=C(c3ccc4c(c3)OCO4)C(=O)OC2(O)c2ccc(OC)cc2)c1 (stereo unspecified)
12				COc1ccc(C2(O)OC(=O)C(c3ccc4c(c3)OCO4)=C2Cc2ccccc2)cc1C (stereo unspecified)
1.4				COc1ccc(C2(O)OC(=O)C(c3ccc4c(c3)OCO4)=C2Cc2ccc(OC)c(OC)c2)cc1 (stereo unspecified)
11	18000			COc1ccc(C2(O)OC(=O)C(c3ccc4c(c3)OCO4)=C2Cc2ccccc2)cc1OC (stereo unspecified)
12	2000			COc1ccc(C2(O)OC(=O)C(c3ccc4c(c3)OCO4)=C2Cc2ccc(OC)c(OC)c2OC)cc1 (stereo unspecified)
13	> 2500			COc1ccc(C2(O)OC(=O)C(c3ccc4c(c3)OCO4)=C2Cc2ccccc2)c(OC)c1 (stereo unspecified)
